biological target: T1, GABA-A receptor; alpha-1/beta-2/gamma-2 (Rattus norvegicus) (UniProt P18508+P62813+P63138); assay: Percent stimulation of GABA-induced currents in Xenopus Oocytes expressing rat GABA-A receptor alpha-1-beta-2-gamma-2 subunits at 200 uM; assay type: functional, cell-based; details: not given
In short: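 Oocytes expressing recombinant rat α1β2γ2 GABA-A receptors (cRNA injected in 5 mM K-Hepes, pH 6.8) were recorded by two-electrode voltage clamp at -80 mV in 90 mM NaCl, 1 mM KCl, 1 mM MgCl2, 1 mM CaCl2, 10 mM Na-Hepes, pH 7.4. Compound was co-applied with GABA at 2-4% of maximal current for 20 s, then 4 min washout. Values are the mean of three assays ± SEM.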

Q: For `CCCC1(CCC)C(=O)OC[C@H]1NS(=O)(=O)N(C)C` (racemic), which Stimulation is on record?
A: -1%

Q: With `CCCC1(CCC)C(=O)OC[C@H]1NS(=O)(=O)c1ccc(C(F)(F)F)cc1` (racemic) as the molecule, how does the Stimulation read?
A: -44%

Q: For `C=CCC1(CC=C)C(=O)OC[C@H]1NCc1ccccc1` (racemic), which Stimulation is on record?
A: 115%

Q: With `CCCC1(CCC)C(=O)OC[C@H]1NS(=O)(=O)c1cccs1` (racemic) as the molecule, how does the Stimulation read?
A: -16%

Q: For `C=CC[C@H]1C(=O)OC[C@H]1NCc1ccccc1` (racemic), which Stimulation is on record?
A: 73%

Q: Which Stimulation does the source give for `CCCC1(CCC)C(=O)OC[C@H]1NC(=O)OC(C)(C)C` (racemic) here?
A: 46%

Q: With `O=C1C[C@H](NC(=O)OCc2ccccc2)CO1` (racemic) as the molecule, how does the Stimulation read?
A: 47%

Q: For `CCCC1(CCC)C(=O)OC[C@H]1NS(=O)(=O)c1ccc(OC)cc1` (racemic), which Stimulation is on record?
A: -22%

biological target: T1, GABA-A receptor; alpha-1/beta-2/gamma-2 (Rattus norvegicus); assay: Percent stimulation of GABA-induced currents in Xenopus Oocytes expressing rat GABA-A receptor alpha-1-beta-2-gamma-2 subunits at 50 uM; assay type: functional, cell-based; details: not given
In short: (§1)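 Xenopus laevis oocytes were injected with cRNA for rat receptor subunits and recorded by two-electrode voltage clamp at -80 mV. Bath was 90 mM NaCl, 1 mM KCl, 1 mM MgCl2, 1 mM CaCl2, 10 mM Na-Hepes pH 7.4. GABA giving about 2-4% of maximal current was applied for 20 s alone or with compound, with 4 min washout. Result is % change in current; average of three.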

Q: For `CCCC1(CCC)C(=O)OC[C@H]1NS(=O)(=O)c1ccc2ccccc2c1` (racemic), which Stimulation is on record?
A: 4%

biological target: T1, GABA-A receptor; alpha-1/beta-2/gamma-2 (Rattus norvegicus); assay: Percent stimulation of GABA-induced currents in Xenopus Oocytes expressing rat GABA-A receptor alpha-1-beta-2-gamma-2 subunits at 5 uM; assay type: functional, cell-based; details: not given; in short: as §1

Q: For `CCCC1(CCC)C(=O)OC[C@H]1NS(=O)(=O)c1ccc(Cl)cc1` (racemic), which Stimulation is on record?
A: 23%

biological target: T2, GABA-A receptor; anion channel (Rattus norvegicus) (UniProt O09028+P15431+P18506+P18508+P19969+P20236+P23574+P23576+P28471+P28473+P30191+P62813+P63079+P63138+Q91ZM7+Q9ES14); assay: Displacement of [35S]TBPS from Gamma-aminobutyric acid A (GABA-A) receptor of rat brain membranes at 100 uM; assay type: cell membranes; details: Membrane
In short: (§2)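 Rat cerebellum or forebrain (brain minus cerebellum) membranes, about 1 mg/mL protein, were incubated with 2 nM [35S]-TBPS in 50 mM Tris-citrate pH 7.4 plus 200 mM NaBr for 180 min at room temperature. Nonspecific binding was defined with 10 µM TBPS. Samples were filtered on GF/B and counted by scintillation. Result is % displacement; at least three experiments in triplicate.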

Q: With `C=CCC1(CC=C)C(=O)OC[C@H]1NCc1ccccc1` (racemic) as the molecule, how does the Displacement read?
A: 60%

Q: For `CCCC1(CCC)C(=O)OC[C@H]1NS(=O)(=O)c1ccc2ccccc2c1` (racemic), which Displacement is on record?
A: 75%

Q: Which Displacement does the source give for `CCCC1(CCC)C(=O)OC[C@H]1NS(=O)(=O)c1ccc(Cl)cc1` (racemic) here?
A: 85%

Q: With `C=CC[C@H]1C(=O)OC[C@H]1NCc1ccccc1` (racemic) as the molecule, how does the Displacement read?
A: 60%

Q: For `CCCC1(CCC)C(=O)OC[C@H]1NS(=O)(=O)c1ccc(OC)cc1` (racemic), which Displacement is on record?
A: 80%

species on record: Rattus norvegicus; assay: Displacement of [35S]-TBPS from Gamma-aminobutyric acid A (GABA-A) receptor of rat cerebellar tissue at 100 uM; details: not given; in short: as §2

Q: With `CCCC1(CCC)C(=O)OC[C@H]1NS(=O)(=O)c1ccc(C(F)(F)F)cc1` (racemic) as the molecule, how does the Displacement read?
A: 40%

species on record: Rattus norvegicus; assay: Displacement of [35S]TBPS from Gamma-aminobutyric acid A (GABA-A) receptor of rat forebrain tissue at 100 uM; details: not given; in short: as §2

Q: With `CCCC1(CCC)C(=O)OC[C@H]1NS(=O)(=O)c1ccc(C(F)(F)F)cc1` (racemic) as the molecule, how does the Displacement read?
A: 70%

biological target: T2, GABA-A receptor; anion channel (Rattus norvegicus); assay: Displacement of [3H]flunitrazepam from GABA-A receptor of rat brain membranes at 100 uM; assay type: cell membranes; details: Membrane
In short: (§3)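 Cerebellar or forebrain rat membranes, about 1 mg/mL protein, were incubated 90 min at 4 °C with 2 nM [3H]flunitrazepam in 50 mM Tris-citrate pH 7.4 with 150 mM NaCl. Nonspecific binding was set with 10 µM diazepam. Samples were filtered on GF/B and counted by scintillation. Result is % displacement or stimulation; at least three experiments in triplicate.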

Q: Which Displacement does the source give for `CCCC1(CCC)C(=O)OC[C@H]1NS(=O)(=O)c1ccc(C(F)(F)F)cc1` (racemic) here?
A: -20%

Q: Which Displacement does the source give for `C=CCC1(CC=C)C(=O)OC[C@H]1NCc1ccccc1` (racemic) here?
A: -14%

Q: For `CCCC1(CCC)C(=O)OC[C@H]1NS(=O)(=O)c1ccc2ccccc2c1` (racemic), which Displacement is on record?
A: 0%

Q: With `CCCC1(CCC)C(=O)OC[C@H]1NS(=O)(=O)c1ccc(Cl)cc1` (racemic) as the molecule, how does the Displacement read?
A: -25%

Q: For `C=CC[C@H]1C(=O)OC[C@H]1NCc1ccccc1` (racemic), which Displacement is on record?
A: 0%

Q: With `CCCC1(CCC)C(=O)OC[C@H]1NS(=O)(=O)c1ccc(OC)cc1` (racemic) as the molecule, how does the Displacement read?
A: 0%

biological target: T2, GABA-A receptor; anion channel (Rattus norvegicus); assay: Displacement of [3H]muscimol from Gamma-aminobutyric acid A (GABA-A) receptor of rat brain membranes at 100 uM; assay type: cell membranes; details: Membrane
In short: as §3, with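 “[3H]muscimol” for “[3H]flunitrazepam”, “taken” for “set”, “GABA. Filters” for “diazepam. Samples”, “rinsed twice with ice-cold buffer” for “filtered on GF/B”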

Q: With `CCCC1(CCC)C(=O)OC[C@H]1NS(=O)(=O)c1ccc(C(F)(F)F)cc1` (racemic) as the molecule, how does the Displacement read?
A: 0%

Q: For `C=CCC1(CC=C)C(=O)OC[C@H]1NCc1ccccc1` (racemic), which Displacement is on record?
A: 0%

Q: Which Displacement does the source give for `CCCC1(CCC)C(=O)OC[C@H]1NS(=O)(=O)c1ccc2ccccc2c1` (racemic) here?
A: 0%

Q: For `CCCC1(CCC)C(=O)OC[C@H]1NS(=O)(=O)c1ccc(Cl)cc1` (racemic), which Displacement is on record?
A: 0%

Q: For `C=CC[C@H]1C(=O)OC[C@H]1NCc1ccccc1` (racemic), which Displacement is on record?
A: 0%

Q: For `CCCC1(CCC)C(=O)OC[C@H]1NS(=O)(=O)c1ccc(OC)cc1` (racemic), which Displacement is on record?
A: 0%

test system: not listed separately; assay: Percent stimulation of GABA-induced currents in Xenopus Oocytes expressing mutant rat GABA-A receptor alpha-1-beta-2(N265S) subunits at 100 uM; assay type: functional; details: not given; in short: as §1

Q: Which Stimulation does the source give for `CCCC1(CCC)C(=O)OC[C@@H]1NC(=O)OCc1ccccc1` here?
A: 123%
